In one experiment the test system is Neutrophil. Description: Inhibition of PMA-stimulated superoxide production in human neutrophils. It is filed as functional, cell-based. The method in brief: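 Neutrophils in HBSS, 1 × 10⁶ cells/well, preincubated 30 min with graded compound concentrations (HBSS, 1% v/v DMSO). WST-1 added (final 0.35 mM), then PMA (final 0.295 µM). Dye reduction read in real time at 450 nm for 20 min at 37 °C. Rate compared with buffer-treated cells; AI50 is the concentration giving 50% inhibition.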

A further experiment has as its system HL-60. Description: Antiproliferative activity against human HL60 cells after 48 hrs by MTT assay. As to conditions: HL-60, 48 h. (Tetrazolium dyes change colour on reduction, which living cells bring about.)
Experiment [1] in a line: Inhibition of superoxide production by xanthine/xanthine oxidase method. Type of experiment: functional. The method in brief:
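Cell-free enzyme assay. Graded compound dilutions were prepared in 0.1 M Tris pH 7.4, 0.2 mM EDTA, 1% v/v DMSO. Final WST-1 0.35 mM, xanthine 2.38 mM and xanthine oxidase 15 mU/mL. Absorbance at 450 nm was read in real time for 20 min at 37 °C. The rate was compared with buffer controls, and the 50% inhibitory concentration was reported.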

For experiment [2], the system named is Mus musculus. As to the kind of experiment: Inhibition of superoxide production in peritoneal neutrophils of C57BL/6 gouty mouse at 25.6 umol/kg, po after 4 hrs relative to monosodium urate. Type of experiment: functional. As to conditions: C57BL/6, po. The method in brief:
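Male C57BL/6 mice, 8–12 weeks, received MSU crystals (3 mg in 500 µL PBS pH 7.4) ip, with oral gavage of compound (25.6 µmol/kg) at the same time. PBS-gavaged controls; colchicine given sc at 5 µmol/kg. After 4 h, peritoneal lavage with heparinized PBS. Cells adjusted to 1 × 10⁶ neutrophils/mL; PMA-triggered WST-1 reduction measured per million neutrophils, relative to MSU-only mice.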

For experiment [3], the system named is Mus musculus. Description: Inhibition of urate-induced neutrophil recruitment into peritoneal cavity in mouse at 25 umol/kg. It is filed as functional. The method in brief: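 In the ip MSU (3 mg) mouse model with oral gavage dosing, peritoneal lavage was taken at 4 h. Total cells were counted. A cytocentrifuged aliquot was stained with Diff-Quick, and the neutrophil percentage was scored microscopically by standard histological criteria.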

The source made the active and inactive calls.

One may read the IC50 as the concentration needed to halve the response being measured. A low value points to higher potency. On to `COC(=O)c1ccc2cccc(O)c2n1`, for which the IC50 with Neutrophil was found to be 277 µM; in the experiment with HL-60 it was 96.9 µM.

Regarding `COC(=O)c1ccc2c(n1)C(=O)C=CC2=O`, the IC50 with Neutrophil stood at 1.75 µM; in the experiment on HL-60, 4.11 µM.

Usually inhibition in vivo stands for the drop in the measured response relative to a control, in per cent. Low readings indicate a weak effect, high ones a strong effect. For the compound `O=C(O)c1ccc2c(n1)C(=O)C1=C(C2=O)S(=O)(=O)CCN1` [ACIDIATHIAZONE A], half-maximal inhibition in experiment [1] (IC50) required 55.9 µM. The same compound registered an inhibition in vivo at 25.6 µmol/kg in the experiment with Mus musculus [2] of 23%. Besides, in the experiment with Mus musculus [3], the outcome was inactive.

In turn, `Oc1ncnc2[nH]ncc12` [ALLOPURINOL] gave an IC50 in experiment [1] of 42.2 µM.

On to `COC(=O)c1ccc2c(n1)C(=O)C1=C(C2=O)S(=O)(=O)CCN1` [ASCIDIATHIAZONE A METHYL ESTER], for which it took 18.2 µM to reach half-maximal inhibition in experiment [1] (IC50). The compound also registered an inhibition in vivo at 25.6 µmol/kg in the experiment on Mus musculus [2] of 84%. The same compound had an inhibition in vivo at 25 µmol/kg in the experiment on Mus musculus [3] of 60%.

Take `O=C(O)c1ccc2c(n1)C(=O)C1=C(NC=CS1(=O)=O)C2=O` [ASCIDIATHIAZONE B]: the 50% inhibitory concentration (IC50) with Neutrophil stood at 0.44 µM; in experiment [1], 17.9 µM; in the experiment on HL-60, 16.7 µM. The compound also displayed an inhibition in vivo at 25.6 µmol/kg in the experiment on Mus musculus [2] of 59%. Further, the result in the experiment with Mus musculus [3] was inactive.

`CN(Cc1cnc2nc(N)nc(N)c2n1)c1ccc(C(=O)N[C@@H](CCC(=O)O)C(=O)O)cc1` [METHOTREXATE] showed an IC50 in the experiment on HL-60 of 0.00692 µM.
